ChEMBL document CHEMBL1773037, “Evaluation of superior BACE1 cleavage sequences containing unnatural amino acids” (Bioorg Med Chem, 2011)
Calls of active or inactive are those of the source. The calls are words filed in the database; no cut-off is given here. Non-standard residues stand in square brackets, D forms with d. Residues, ends and D or L forms follow the SMILES beside them. 2Thi = N[C@@H](Cc1cccs1)C(=O)O; Cha = N[C@@H](CC1CCCCC1)C(=O)O; Cit = NC(=O)NCCC[C@H](N)C(=O)O; Phg = N[C@H](C(=O)O)c1ccccc1; Tle = CC(C)(C)[C@H](N)C(=O)O; Nva = CCC[C@H](N)C(=O)O; Abu = CC[C@H](N)C(=O)O

How the values were obtained:
[1] = target: Beta-secretase 1 (Homo sapiens) (UniProt P56817); assay: Activity of recombinant BACE assessed as retention time of C-terminal fragment by HPLC method
Chain of Beta-secretase 1 (Homo sapiens) (P56817 whole entry, the tested form may be a part): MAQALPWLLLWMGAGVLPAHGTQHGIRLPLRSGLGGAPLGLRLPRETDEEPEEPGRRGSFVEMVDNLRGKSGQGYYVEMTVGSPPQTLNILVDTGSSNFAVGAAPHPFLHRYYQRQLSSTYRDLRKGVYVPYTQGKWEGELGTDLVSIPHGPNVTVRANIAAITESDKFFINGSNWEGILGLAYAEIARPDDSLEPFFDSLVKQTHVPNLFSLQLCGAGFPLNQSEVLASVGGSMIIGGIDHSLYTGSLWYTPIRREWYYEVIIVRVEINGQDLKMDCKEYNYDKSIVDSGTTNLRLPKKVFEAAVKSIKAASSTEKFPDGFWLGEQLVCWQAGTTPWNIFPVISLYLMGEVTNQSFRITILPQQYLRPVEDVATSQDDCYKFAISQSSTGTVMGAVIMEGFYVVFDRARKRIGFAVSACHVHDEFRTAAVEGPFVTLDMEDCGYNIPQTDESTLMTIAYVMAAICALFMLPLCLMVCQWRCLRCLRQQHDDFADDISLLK

[2] = target: Beta-secretase 1 (Homo sapiens) (UniProt P56817); assay: Activity of recombinant BACE assessed as retention time of substrate by HPLC method
[3] = target: Beta-secretase 1 (Homo sapiens) (UniProt P56817); assay: Activity of recombinant BACE assessed as retention time of N-terminal fragment by HPLC method
[4] = target: Beta-secretase 1 (Homo sapiens) (UniProt P56817); assay: Activity of recombinant BACE assessed as substrate cleavage at 300 uM after 3 hrs by HPLC analysis
Outline: (§1)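 Individually synthesized, purified substrates at 300 µM in 40 mM AcONa buffer, pH 4.5, 37 °C. rBACE1 used at 60 nM (P1, P4 substrates), 30 nM (P2, P3 substrates) or 10 nM (P1' substrates and the dodecapeptide). Aliquots taken at 0, 1 and 3 h, quenched with 7 M GuHCl, and the decrease in each substrate peak monitored by HPLC.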

[5] = target: Beta-secretase 1 (Homo sapiens) (UniProt P56817); assay: Activity of recombinant BACE assessed as substrate cleavage upto 3 hrs by HPLC analysis
Outline: as §1

[6] = target: Beta-secretase 1 (Homo sapiens) (UniProt P56817); assay: Activity of recombinant BACE assessed as substrate cleavage after 1 hr by HPLC analysis

SMILES | retention time [1] [h] | retention time [2] [h] | retention time [3] [h] | Activity [4] | Activity [5] [%] | Activity [6] [%]
CC[C@H](C)[C@H](N)C(=O)N[C@@H](CO)C(=O)N[C@@H](CCC(=O)O)C(=O)N[C@H](C(=O)N[C@@H](CC(N)=O)C(=O)N[C@@H](Cc1cccs1)C(=O)N[C@@H](CC(=O)O)C(=O)N[C@@H](C)C(=O)N[C@@H](CCC(=O)O)C(=O)N[C@@H](Cc1ccccc1)C(=O)N[C@@H](CCCNC(=N)N)C(=O)N[C@@H](Cc1cnc[nH]1)C(N)=O)C(C)C (H-ISEVN[2Thi]DAEFRH-NH2) | 0.217 | 0.483 | 0.429 | 70% | – | –
CC[C@H](NC(=O)[C@H](CC(N)=O)NC(=O)[C@@H](NC(=O)[C@H](CCC(=O)O)NC(=O)[C@H](CO)NC(=O)[C@@H](N)[C@@H](C)CC)C(C)C)C(=O)N[C@@H](CC(=O)O)C(=O)N[C@@H](C)C(=O)N[C@@H](CCC(=O)O)C(=O)N[C@@H](Cc1ccccc1)C(=O)N[C@@H](CCCNC(=N)N)C(=O)N[C@@H](Cc1cnc[nH]1)C(N)=O (H-ISEVN[Abu]DAEFRH-NH2) | 0.217 | 0.409 | – | Active | – | –
CCC[C@H](NC(=O)[C@H](Cc1cccs1)NC(=O)[C@H](Cc1cccs1)NC(=O)[C@@H](NC(=O)[C@H](CCC(=O)O)NC(=O)[C@H](CO)NC(=O)[C@@H](N)[C@@H](C)CC)[C@@H](C)CC)C(=O)N[C@@H](C)C(=O)N[C@@H](CCC(=O)O)C(=O)N[C@@H](Cc1ccccc1)C(=O)N[C@@H](CCCNC(=N)N)C(=O)N[C@@H](Cc1cnc[nH]1)C(N)=O (H-ISEI[2Thi][2Thi][Nva]AEFRH-NH2) | – | 0.658 | – | – | 90 | –
CC[C@H](C)[C@H](N)C(=O)N[C@@H](CO)C(=O)N[C@@H](CCC(=O)O)C(=O)N[C@H](C(=O)N[C@@H](CC(N)=O)C(=O)N[C@H](C(=O)N[C@@H](CC(=O)O)C(=O)N[C@@H](C)C(=O)N[C@@H](CCC(=O)O)C(=O)N[C@@H](Cc1ccccc1)C(=O)N[C@@H](CCCNC(=N)N)C(=O)N[C@@H](Cc1cnc[nH]1)C(N)=O)C(C)(C)C)C(C)C (H-ISEVN[Tle]DAEFRH-NH2) | 0.217 | 0.479 | – | – | – | –
CCC[C@H](NC(=O)[C@H](CC(N)=O)NC(=O)[C@@H](NC(=O)[C@H](CCC(=O)O)NC(=O)[C@H](CO)NC(=O)[C@@H](N)[C@@H](C)CC)C(C)C)C(=O)N[C@@H](CC(=O)O)C(=O)N[C@@H](C)C(=O)N[C@@H](CCC(=O)O)C(=O)N[C@@H](Cc1ccccc1)C(=O)N[C@@H](CCCNC(=N)N)C(=O)N[C@@H](Cc1cnc[nH]1)C(N)=O (H-ISEVN[Nva]DAEFRH-NH2) | 0.217 | 0.45 | – | Active | – | –
CC[C@H](C)[C@H](N)C(=O)N[C@@H](CCCCN)C(=O)N[C@H](C(=O)N[C@@H](CCC(=O)O)C(=O)N[C@@H](CCC(=O)O)C(=O)N[C@H](C(=O)N[C@@H](CO)C(=O)N[C@@H](CCC(=O)O)C(=O)N[C@H](C(=O)N[C@@H](CC(N)=O)C(=O)N[C@@H](CC(C)C)C(=O)N[C@@H](CC(=O)O)C(=O)N[C@@H](C)C(=O)N[C@@H](CCC(=O)O)C(=O)N[C@@H](Cc1ccccc1)C(=O)N[C@@H](CCCNC(=N)N)C(=O)N[C@@H](Cc1cnc[nH]1)C(=O)N[C@@H](CC(=O)O)C(=O)N[C@@H](CO)C(=O)NCC(N)=O)C(C)C)[C@@H](C)CC)[C@@H](C)O | 0.082 | 0.297 | 0.289 | – | – | 20
CC[C@H](C)[C@H](N)C(=O)N[C@@H](CO)C(=O)N[C@@H](CCC(=O)O)C(=O)N[C@H](C(=O)N[C@@H](CC(N)=O)C(=O)N[C@@H](CCCNC(N)=O)C(=O)N[C@@H](CC(=O)O)C(=O)N[C@@H](C)C(=O)N[C@@H](CCC(=O)O)C(=O)N[C@@H](Cc1ccccc1)C(=O)N[C@@H](CCCNC(=N)N)C(=O)N[C@@H](Cc1cnc[nH]1)C(N)=O)C(C)C (H-ISEVN[Cit]DAEFRH-NH2) | 0.217 | 0.344 | – | Active | – | –
CC[C@H](C)[C@H](N)C(=O)N[C@@H](CO)C(=O)N[C@@H](CCC(=O)O)C(=O)N[C@H](C(=O)N[C@@H](CC(N)=O)C(=O)N[C@@H](CC(C)C)C(=O)N[C@@H](CC(=O)O)C(=O)N[C@@H](C)C(=O)N[C@@H](CCC(=O)O)C(=O)N[C@@H](Cc1ccccc1)C(=O)N[C@@H](CCCNC(=N)N)C(=O)N[C@@H](Cc1cnc[nH]1)C(N)=O)C(C)C (H-ISEVNLDAEFRH-NH2) | 0.217 | 0.487 | 0.429 | 50% | 10 | –
CC[C@H](C)[C@H](N)C(=O)N[C@@H](CO)C(=O)N[C@@H](CCC(=O)O)C(=O)N[C@H](C(=O)N[C@@H](CC(N)=O)C(=O)N[C@@H](CC1CCCCC1)C(=O)N[C@@H](CC(=O)O)C(=O)N[C@@H](C)C(=O)N[C@@H](CCC(=O)O)C(=O)N[C@@H](Cc1ccccc1)C(=O)N[C@@H](CCCNC(=N)N)C(=O)N[C@@H](Cc1cnc[nH]1)C(N)=O)C(C)C (H-ISEVN[Cha]DAEFRH-NH2) | 0.217 | 0.573 | – | – | – | –
CC[C@H](C)[C@H](N)C(=O)N[C@@H](CO)C(=O)N[C@@H](CCC(=O)O)C(=O)N[C@H](C(=O)N[C@@H](CC(N)=O)C(=O)N[C@H](C(=O)N[C@@H](CC(=O)O)C(=O)N[C@@H](C)C(=O)N[C@@H](CCC(=O)O)C(=O)N[C@@H](Cc1ccccc1)C(=O)N[C@@H](CCCNC(=N)N)C(=O)N[C@@H](Cc1cnc[nH]1)C(N)=O)c1ccccc1)C(C)C (H-ISEVN[Phg]DAEFRH-NH2) | 0.217 | 0.459 | – | Active | – | –
